# Compound activity as filed in PubChem.
# This is a sample that favours compounds with a hit; in the whole collection about 1.8% have one here.
# NPY-Y2 PAM-ag = potentiates or activates human NPY-Y2 receptor | cells expressing NPY-Y2, potentiator/agonist read-out | AID 1359 | hit rate 0.45% among 220,000 | activation, % at 3.6 µM; in the data active = activation above about 27%;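 also: cells stimulated with NPY near EC25 plus isoproterenol at EC100; 0% = vehicle plus submaximal agonist and 100% = vehicle plus saturating agonist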
# Target sequence (P49146 whole entry, looked up): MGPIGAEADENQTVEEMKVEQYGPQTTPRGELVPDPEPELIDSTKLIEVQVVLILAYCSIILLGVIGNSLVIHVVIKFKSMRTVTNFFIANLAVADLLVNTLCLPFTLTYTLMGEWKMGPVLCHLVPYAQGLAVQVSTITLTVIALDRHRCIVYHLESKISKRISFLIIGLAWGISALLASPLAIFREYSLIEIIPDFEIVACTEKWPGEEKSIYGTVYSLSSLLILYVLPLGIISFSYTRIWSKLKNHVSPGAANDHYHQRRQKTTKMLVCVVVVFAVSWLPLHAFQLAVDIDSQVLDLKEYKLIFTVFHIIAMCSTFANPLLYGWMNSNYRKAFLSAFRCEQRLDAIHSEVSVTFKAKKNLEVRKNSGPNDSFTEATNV
# NPY Y2 blocker = blocks the human neuropeptide Y Y2 receptor | inhibition, % at 2.7 µM | P49146 | NPY-Y2 expressing cells, antagonist mode | hit rate 0.99% among 140,000; in the data active = inhibition above about 17%;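 also: 0% = vehicle with agonist challenge and 100% = reference antagonist with challenge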
# NPY-Y1 antag = antagonists of human neuropeptide Y receptor Y1 | HEK293-CNG Y1 cells, membrane potential fluorescence; NPY at EC95, then isoproterenol | inhibition, % at 3.6 µM | hit rate 1% among 200,000 | AID 1040;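 active = inhibition above the campaign mean inhibition of all tested compounds plus 3 SD, cut at about 20% in these data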;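 also: 0% = DMSO wells given NPY plus isoproterenol and 100% = isoproterenol alone without NPY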
#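 Benchmarks – high control isoproterenol alone, low control NPY with isoproterenol · Material – HEK293 Y1/CNG channel cell line · Times – dye 3 h, compound 60 min room temperature, stimulation 45 min · Probe or stimulus – NPY (25 nM), isoproterenol (1 µM), Ro 20-1724 (25 µM) · Evaluation – % inhibition of NPY effect · Signal – fluorescence, membrane potential probe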
# NPY1 pot ag = potentiators or agonists of human neuropeptide Y receptor Y1. P25929. NPY-Y1 expressing cells, potentiator/agonist activation. activation, % at 3.6 µM. hit rate 0.37% among 220,000; in the data active = activation above about 33%, passing the limit was not always enough;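 also: cells stimulated with NPY at EC10 then isoproterenol at EC100; 0% = low agonist plus stimulus and 100% = saturating agonist plus stimulus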
# * hit, by the source's call; · = no result shown.
SMILES,NPY-Y2 PAM-ag,NPY Y2 blocker,NPY-Y1 antag,NPY1 pot ag
CCOC(=O)c1ccc(-c2ccc(/C=C(\C#N)C(=O)NCc3cccs3)o2)cc1,6.1,17.4*,1.2,5.5
CC(=O)c1c(OC(=O)c2ccco2)c2ccccc2n1C,-8.3,4.2,1.3,-6.5
Cc1ccnc(NC(=O)COc2c(C)cc(C)cc2[N+](=O)[O-])c1,6.8,8.4,3.3,-25.3
CC1CC(C)CN(c2ncc3c(n2)CC(c2ccccc2)CC3=O)C1 (stereo not given),-10.5,23.7*,30.8*,-14.4
CCN(Cc1ccncc1)C(=O)c1cc(Br)cc(Br)c1O,4.8,·,0.6,12.7
Cc1nn(Cc2ccccc2Cl)c(C)c1C(=O)NCc1ccco1,3.0,-0.2,1.2,-3.3
COc1ccc(C(=O)NN(C)c2nc(C(F)(F)F)nc3ccccc23)cc1,-19.2,·,21.3*,-16.4
Cc1c([N+](=O)[O-])c(C(=O)N2CCCC2)nn1C,-3.2,0.3,4.5,15.8
C=CCN=c1scc(-c2ccc(F)cc2)n1/N=C/c1ccccn1,33.1*,6.2,-11.9,59.8*
CCOC(=O)C(C)(C)N(Cc1ccc(C)cc1)S(=O)(=O)c1ccc(Cl)c([N+](=O)[O-])c1,50.9*,0.1,0.0,75.9*
CCN(CC)S(=O)(=O)c1cccc(-c2nnc(SCCOc3ccccc3C)o2)c1,-13.5,26.1*,20.5*,-37.6
Cc1ccc(Cn2c(-c3nonc3N)nc3ccccc32)cc1,-8.1,20.8*,23.4*,-41.2
CCN1c2ccccc2-c2nc3ccccc3n2C1c1cccs1 (stereo not given),-9.2,25.2*,36.7*,-10.4
Fc1ccccc1CNCCC(Cc1ccccc1)c1ccc2c(c1)OCO2 (stereo not given),2.6,6.0,10.2,-7.0
CN(C1=C(NC(=O)c2ccc(Cl)cc2)C(=O)c2ccccc2C1=O)c1ccccc1,71.5*,-10.4,-20.2,56.5*
CCN1CCN(c2oc(COc3ccc(Cl)cc3)nc2C#N)CC1,-46.0,·,·,-17.9
O=C(NCc1cccnc1)C(=O)N/N=C/c1ccccc1[N+](=O)[O-],13.5,·,8.1,-7.6
COC(=O)c1cc2c(ccn2-c2ccc(F)cc2)n1C(C)C,-2.0,20.9*,35.0*,-9.4
O=C(NN(CC(O)COc1ccccc1)CC(O)COc1ccccc1)c1ccccc1 (stereo not given),-14.3,·,·,-3.9
CCC(CCC(=O)NNC(=O)Cc1ccc([N+](=O)[O-])cc1)C(=O)O (stereo not given),-6.7,·,·,-29.4
Cc1ccc(OCC(O)CN2CCN(CC(O)COC(C)C)CC2)c(C(C)(C)C)c1 (stereo not given),93.0*,4.8,-14.9,95.6*
C#CC(=O)N(c1cccc(OC)c1)C(C(=O)NC1CCCC1)c1cccs1 (stereo not given),47.2*,-0.2,-4.2,55.1*
COc1ccc(CN2CCC(CO)(Cc3ccccc3)CC2)cc1Cn1cccn1,-24.8,·,21.4*,-16.6
Cc1ccc(CS(=O)(=O)c2ccc(C(=O)N3CCN(c4ccccn4)CC3)cc2[N+](=O)[O-])cc1,8.3,·,20.2*,-8.7
Cc1ccc(Cl)cc1N1CCN(CC(O)COC(C)C)CC1 (stereo not given),-12.9,·,·,2.2
SMILES,NPY-Y2 PAM-ag,NPY Y2 blocker,NPY-Y1 antag,NPY1 pot ag
O=C(O)c1ccccc1N=Cc1c(O)n(-c2nccs2)c(=O)c2ccccc12,36.1,·,·,38.1
O=C(O)C1CCC(=O)N1C(=O)OCc1ccccc1 (stereo not given),6.9,·,·,5.1
CC1(C)Cc2noc(N)c2C(C)(C)N1OC(=O)c1cccs1,-11.4,1.7,6.8,3.8
CCOC(=O)Cn1c(=O)oc2cc(S(=O)(=O)N3CCCc4ccccc43)ccc21,26.0,0.5,-12.8,31.3
CCc1nc(N2CCN(Cc3ccc4c(c3)OCO4)CC2)c2oc3ccccc3c2n1,-44.9,20.8*,26.3*,-103.3
C/C(=N\N=C(/N)SC1CC(=O)N(c2ccccc2)C1=O)c1cccs1 (stereo not given),13.6,0.7,2.3,9.4
COC(=O)c1ccc(C(C(=O)NC2CCCCC2)N(CCc2ccccc2)C(=O)Cc2cccs2)cc1 (stereo not given),10.8,1.8,2.2,-16.9
O=C(OCN1C(=O)c2ccccc2C1=O)c1ccc2c(=O)n3c(nc2c1)CCC3,2.0,-0.4,-5.5,15.3
CCCCN=CC1=C(O)CC(c2ccccc2)CC1=O (stereo not given),-4.1,·,0.8,-24.4
O=[N+]([O-])c1ccc(N/N=C/c2c[nH]c3ccccc23)cc1,48.4*,-8.3,-20.2,54.6*
C#CCOC(=O)Nc1ccc(OCC(F)(F)F)nc1,-7.8,·,·,9.9
Cc1ccc(S(=O)(=O)N(C)CC(=O)N2CCOCC2)cc1,-2.2,0.3,-2.7,3.6
CCOc1ccccc1NC(=O)C1C2CCC3C(CCC21)C3(Cl)Cl (stereo not given),-12.6,·,9.7,-18.1
CCCCNS(=O)(=O)c1ccc2c(c1)oc(=O)n2CC(=O)OCC,2.0,-0.7,-2.8,16.6
CCN(CC)CCn1c(=N)n(CCOc2ccccc2)c2ccccc21,-12.6,34.7*,29.9*,-13.3
COc1ccc(-n2c(SCc3ccc([N+](=O)[O-])cc3)nnc2-c2ccccc2)cc1,-6.4,111.7*,99.2*,-98.2
O=C(NCc1csc(-c2cccs2)n1)C1CCCCC1,7.0,·,·,2.4
CN(NC(=O)c1ccccc1F)c1ccc([N+](=O)[O-])cn1,-16.5,·,·,13.0
COc1ccc(CNC(=O)C2CCCN2S(=O)(=O)c2ccc(F)cc2)cc1 (stereo not given),7.6,·,2.0,17.6
Clc1ccc(COn2c(-c3ccc(Cl)cc3)nc3ccccc32)cc1,-149.5,61.2*,84.2*,-201.8
CCOc1ccc(NCc2cc3c(C(C)(C)C)nn(-c4ccccc4)c3[nH]c2=O)cc1,35.2*,-1.8,-10.6,56.0*
CN(CCOC(=O)c1ccccc1)Cc1ccccc1,-5.0,3.3,7.6,13.1
CCCn1c(=O)c2ccccc2n2c(SCc3cc(=O)n4ccsc4n3)nnc12,-0.7,3.2,21.4*,1.2
COc1ccccc1NS(=O)(=O)c1cc([N+](=O)[O-])ccc1N/N=C/c1c[nH]c2ccccc12,34.4*,-5.5,-3.6,38.7*
COc1cc2c(cc1OC)-c1cc(N3CCCc4ccccc43)nc(=O)n1CC2,-9.9,135.8*,122.6*,-39.7
SMILES,NPY-Y2 PAM-ag,NPY Y2 blocker,NPY-Y1 antag,NPY1 pot ag
CN(Cc1ccccc1)Cc1nc2c(c(=O)n(C)c(=O)n2C)n1CCc1ccccc1,-7.3,23.1*,22.5*,-36.2
Cc1cc(C)n(-c2nnc(C)n2/N=C/c2cc(Br)ccc2OCc2ccccc2)n1,-14.7,32.0*,7.2,3.0
N#Cc1nc(COc2ccc(Br)cc2)oc1N1CCCCCC1,-19.2,16.9,11.0,-19.0
COc1cc2c(cc1OC)-c1cc(Nc3ccccc3)nc(=O)n1CC2,-53.5,·,·,-21.6
COc1cc2c(cc1OC)-c1cc(N3CCc4ccccc43)nc(=O)n1CC2,-26.8,·,·,-16.9
N#Cc1nc(COc2ccc(Br)cc2)oc1N1CCCC1,-49.3,22.3*,27.3*,-23.4
CCc1nc(N2CCCCC2)c2oc3ccccc3c2n1,-31.1,14.1,7.5,-30.1
COc1ccc(/C=N/NC(=O)c2sccc2OCc2ccc(F)cc2)cc1OC,-26.6,25.9*,11.7,-20.6
N#CCCN(Cc1ccccc1)C(=O)Nc1ccc(F)cc1,-7.5,·,·,-26.2
Cc1ccc(C(C)C)c(OCC(O)CN2CC(C)OC(C)C2)c1 (stereo not given),91.8*,4.1,-9.6,93.4*
